Reference: article PMC12095820 (Scientific Reports, 2025)

Experiments:
[1] = tested on: glioblastoma stem cells (Gli4); assay: Neurospheres formation assay; format: cell-based, human; conditions: proliferation medium, 0, 1 and 10 µM, 4 days
In short: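 Dissociated Gli4 cells (4000 per well) were plated in proliferation medium in round-bottom ultra-low-attachment wells pre-coated with poly-HEMA; a flat-bottom format was also run. Compound in DMSO was added to final 0, 1 and 10 µM. After 4 days, spheres were dissociated, and cells were mixed 1:1 with trypan blue and counted in a Neubauer chamber.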

[2] = tested on: GBM cell lines LN18 and U373; assay: Antiproliferative evaluation in 2D cell culture, summary over both GBM lines; format: cell-based, human; conditions: data not shown; crystals at 20 µM
In short: (§1)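 LN-18 and U373 cells were grown in phenol-red-free DMEM with 5% FBS and amino acids at 37 °C, 5% CO2. Cells (1 x 10³ per well) adhered 24 h, then were exposed 48 h to 0–140 µM compound, with 0.1% DMSO as vehicle. MTT (2.5 mg/mL in phenol-red-free medium) was applied 1 h at 37 °C. Plates were read at 540 nm after DMSO solubilisation and normalised to vehicle. Statistics: one-way ANOVA with Tukey.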

[3] = Dissolution in culture medium during antiproliferative assay; format: physicochemical; conditions: 20 µM
[4] = tested on: U373; assay: Antiproliferative MTT assay, 2D cell culture; format: cell-based; conditions: Homo sapiens, U373 MG, 48 h, read-out: IC50 U373
In short: as §1

[5] = tested on: LN-18; assay: Antiproliferative MTT assay, 2D cell culture; format: cell-based; conditions: Homo sapiens, LN-18, 48 h, read-out: IC50 LN-18
In short: as §1

[6] = tested on: Gli4 cells; assay: 3D anti-migratory assay on aligned nanofibers; format: cell-based, human; conditions: 10 µM, non-cytotoxic concentration
[7] = tested on: Gli4 cells; assay: 3D antiproliferative assay on non-aligned nanofibers; format: cell-based, human; conditions: proliferation and differentiation mediums, 0.1, 1 and 10 µM, 4 days
[8] = tested on: Gli4 cells; assay: MTT assay, Gli4 in differentiation medium, flat bottom plate; format: cell-based, human; conditions: flat bottom, 0, 1 and 10 µM, compared to G-15
In short: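 Gli4 cells (4000 per well) were seeded in differentiation medium in flat-bottom wells treated with laminin/lysine. Compound was tested at 0, 1 and 10 µM. Viability was quantified by MTT 5 days after incubation and expressed as % viability. N=5.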

[9] = Forced stability test; format: physicochemical; conditions: for Percentage degradation, Thermal: 50 °C; for Percentage degradation, Thermal / Percentage degradation, Acid / Percentage degradation, Basic / Percentage degradation, Luminous: 24 h; for Percentage degradation, Oxidative: H2O2 3%, 1 h; for Percentage degradation, Acid: HCl 0.1 N; for Percentage degradation, Basic: NaOH 0.1 N; for Percentage degradation, Luminous: Sunlight
In short: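 Compound stock (1 mL) was placed in a 5 mL volumetric flask for each stress. Acid and base arms used 1 mL of 0.1 N HCl or 0.1 N NaOH for 24 h, then were neutralised with the opposite reagent. Oxidative stress used 3.0% H2O2. For heat (50 °C oven, 24 h) and sunlight exposure (24 h), stock was diluted to volume in mobile phase in capped vials. Degradation was assessed chromatographically.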

[10] = tested on: MCF-10 A; assay: MTT assay on non-cancerous control cells; format: cell-based; conditions: Homo sapiens, 48 h, read-out: IC50 MCF-10 A
In short: (§2)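 Non-tumour control cells were used: BJ fibroblasts in DMEM with 5% FBS, and MCF-10A in DMEM/F12 with 5% horse serum, insulin, EGF and hydrocortisone. Cells (1 x 10³ per well) adhered 24 h, then were treated 48 h with 0–140 µM compound in DMSO (0.1% vehicle control). MTT (2.5 mg/mL) was applied 1 h at 37 °C. Formazan was dissolved in DMSO, read at 540 nm and normalised to vehicle.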

[11] = tested on: BJ; assay: MTT assay on non-cancerous control cells; format: cell-based; conditions: Homo sapiens, 48 h, read-out: IC50 BJ
In short: as §2

Percentage degradation, Thermal [9] | Percentage degradation, Oxidative [9] | Percentage degradation, Acid [9] | Percentage degradation, Basic [9] | Percentage degradation, Luminous [9] | Structure (SMILES) | Neurospheres formation [1] | IC50 in the cells assayed [2] | Ability to dissolve into medium culture [3] | IC50 [4] | IC50 [5] | Reduction of migration of Gli4 cells on aligned NFS [6] | Cell proliferation of Gli4 on non-aligned nanofibers [7] | Cell viability of the NS [8] | IC50 [10] | IC50 [11]
– | – | – | – | – | Brc1cc2c(cc1[C@@H]1Nc3ccccc3[C@@H]3C=CC[C@@H]31)OCO2 [G15, reference compound] | inhibit neurospheres formation | not able to reach IC50 values | formed crystals | – | – | – | – | – | – | –
– | – | – | – | – | Cc1cc2c(C(C)C)c(O)c(O)c(C=O)c2c(O)c1-c1c(C)cc2c(C(C)C)c(O)c(O)c(C=O)c2c1O [Gossypol, reference compound] | – | – | – | 33.8 µM | 25.3 µM | – | – | – | – | –
1.36% | 2.95% | 7.2% | 9.8% | 0.15% | Cc1ccc(S(=O)(=O)NC(=O)c2ccc3c(c2)[C@@H]2C=CC[C@@H]2[C@H](c2cc4c(cc2Br)OCO4)N3)cc1 [L-06, (3aS,4R,9bR)-4-(6-bromobenzo[d][1,3]dioxol-5-yl)-N-tosyl-3a,4,5,9b-tetrahydro-3 H-cyclopenta[c] quinoline-8-carboxamide] | inhibit neurospheres formation | – | – | 67.7 µM | 67.7 µM | ~50% | non-antiproliferative activity | slightly decreased cell viability | 33.8 µM | 102 µM
0.75% | 0.5% | 0.65% | 13.6% | 3.5% | O=C(NS(=O)(=O)c1ccc(Cl)cc1)c1ccc2c(c1)[C@@H]1C=CC[C@@H]1[C@H](c1cc3c(cc1Br)OCO3)N2 [L-37, (3aS,4R,9bR)-4-(6-bromobenzo[d][1,3]dioxol-5-yl)-N-((4-chlorophenyl)sulfonyl)-3a,4,5,9b-tetrahydro-3 H-cyclopenta[c] quinoline-8-carboxamide] | inhibit neurospheres formation | – | – | 39.8 µM | 40.7 µM | – | trend to decrease cell proliferation | slightly decreased cell viability | 23.9 µM | 110 µM
